Rows were chosen to be rich in hits. Some 2.8% of all compounds tested hit in one or more screens of this group.
NPY Y1 blocker – NPY-Y1 receptor antagonists, primary screen, cell-based | actives 1% (n = 200,000) | AID 1040, 2008 | Neuropeptide Y receptor type 1 (Homo sapiens), P25929 | inhibition, % at 3.6 µM | HEK293-CNG Y1 cells, membrane potential fluorescence; NPY at EC95, then isoproterenol;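 active = inhibition above the campaign mean inhibition of all tested compounds plus 3 SD, cut at about 20% in these data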;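 also: 0% = DMSO wells given NPY plus isoproterenol and 100% = isoproterenol alone without NPY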
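Assay system: HEK293 cells with Y1 receptor plus CNG channel | Probe or stimulus: NPY (25 nM), isoproterenol (1 µM), Ro 20-1724 (25 µM) | Timing: Compound incubation 1 h at room temperature, readout 45 min post-stimulation | Measured by: Membrane-potential fluorescent dye readout | Benchmarks: High control isoproterenol alone, low control NPY with isoproterenol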
NPY Y2 blocker – NPY-Y2 receptor antagonists, primary screen, cell-based | NPY-Y2 expressing cells, antagonist mode | AID 793, 2007 | inhibition, % at 2.7 µM | Neuropeptide Y receptor type 2 (Homo sapiens), P49146 | actives 0.99% (n = 140,000); in the data active = inhibition above about 17%;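 also: 0% = vehicle with agonist challenge and 100% = reference antagonist with challenge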
NPY-Y2 PAM-ag – NPY-Y2 potentiators or agonists, primary screen, cell-based. activation, % at 3.6 µM. Neuropeptide Y receptor type 2 (Homo sapiens), P49146. cells expressing NPY-Y2, potentiator/agonist read-out. actives 0.45% (n = 220,000); in the data active = activation above about 27%;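 also: cells stimulated with NPY near EC25 plus isoproterenol at EC100; 0% = vehicle plus submaximal agonist and 100% = vehicle plus saturating agonist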
NPY1 pot ag – NPY-Y1 receptor potentiators or agonists, primary screen, cell-based. NPY-Y1 expressing cells, potentiator/agonist activation. actives 0.37% (n = 220,000). activation, % at 3.6 µM. AID 1304, 2008; in the data active = activation above about 33%, passing the limit was not always enough;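 also: cells stimulated with NPY at EC10 then isoproterenol at EC100; 0% = low agonist plus stimulus and 100% = saturating agonist plus stimulus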
EP2 antag – human EP2 receptor antagonists, primary screen, TR-FRET cAMP, C6 glioma cells. Prostaglandin E2 receptor EP2 subtype (Homo sapiens), P43116. C6 glioma cells expressing human EP2; cells stimulated with saturating PGE2. inhibition, % at 25 µM. actives 0.52% (n = 260,000). AID 1422, 2008;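 active = percent inhibition above 40 after rounding to a whole number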;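 also: rat C6 glioma host cells with rolipram phosphodiesterase inhibitor present; the protocol text gives 20 µM as final concentration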
Target sequence (P43116 whole entry, looked up): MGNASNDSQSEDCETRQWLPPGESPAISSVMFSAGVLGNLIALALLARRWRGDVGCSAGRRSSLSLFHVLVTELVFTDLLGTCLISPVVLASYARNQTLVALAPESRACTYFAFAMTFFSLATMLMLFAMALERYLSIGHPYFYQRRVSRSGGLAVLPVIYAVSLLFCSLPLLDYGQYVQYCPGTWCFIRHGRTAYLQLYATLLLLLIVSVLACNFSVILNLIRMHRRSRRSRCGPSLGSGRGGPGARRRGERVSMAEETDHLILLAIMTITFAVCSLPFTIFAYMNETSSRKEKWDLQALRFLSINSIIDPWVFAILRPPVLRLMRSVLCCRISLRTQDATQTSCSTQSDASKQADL
EP2 mod – EP2 receptor modulators, cAMP readout, primary screen, cell-based, HTRF cAMP, PGE2 stimulation | Prostaglandin E2 receptor EP2 subtype (Homo sapiens), P43116 | EP2-expressing cells, cAMP HTRF FRET, PGE2 co-stimulation | induction, % at 25 µM | actives 0.83% (n = 260,000) | AID 940, 2007;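 active = compounds whose cAMP rise, as percent of the full-agonist control response, exceeds 60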;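 also: rat C6 glioma line stably carrying human EP2 under a CMV promoter; the protocol text gives 20 µM as final concentration; 100% = response of wells given 1 µM PGE2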
Starred values were filed as active, the others as inactive; . = not tested or not shown; ! = not active in a repeat.

SMILES	NPY Y1 blocker	NPY Y2 blocker	NPY-Y2 PAM-ag	NPY1 pot ag	EP2 antag	EP2 mod
CCc1nc2ccc(NC(=O)CCn3nc(C)c(C)c3C)cc2[nH]1	.	.	.	.	2	18
CCOc1ccc2c(c1)-c1c(ssc1=S)C(C)(C)N2	-14	-10	45*	44*	10	26
CN(C)CCCn1c(=S)[nH]c2ccccc2c1=O	1	.	3	-1	2	-20
O=C(Nc1ccc(Nc2ccc3c(c2)C(=O)c2ccccc2C3=O)c2c1C(=O)c1ccccc1C2=O)c1ccccc1	.	.	.	.	44*	-15
O=C1C=C(NCCc2cc(Br)c(O)c(Br)c2)C(=O)c2ncccc21	.	.	.	.	104*	-49
O=C(CCC1CCCC1)N1CCCC(c2nc3c(nnn3Cc3cccc(Cl)c3)c(=O)[nH]2)C1 (centres undefined)	.	.	.	.	32	17
O=C(Cc1c(F)cccc1Cl)N1CCC[C@H]1[C@H](O)c1nccs1	.	.	.	.	.	-21
CN(C)S(=O)(=O)c1ccc(N2CCCC2)c(C(=O)Nc2nc3ccccc3s2)c1	4	4	-12	-11	14	16
Fc1ccc(C2CC(c3ccco3)=Nc3ccccc3S2)cc1 (centres undefined)	2	.	3	-8	4	62*
COc1ccc(-c2nc3ccccc3n2OC(C)C(=O)O)cc1 (centres undefined)	3	.	-8	-1	6	8
CC(=O)COC(=O)c1cc(-c2ccccc2)nc2ccc(Br)cc12	.	.	.	.	25	68*
CNC(=O)COC(=O)c1ccccc1NC(=O)c1ccco1	.	.	10	14	4	-10
C=CCn1c2cc(C)sc2c2cnn(CC(=O)N3CCOCC3)c(=O)c21	.	.	.	.	.	-69
Cc1ccc2ncccc2c1[N+](=O)[O-]	1	1	14	6	7	6
COc1ccccc1N(C(=O)c1cncc(Br)c1)c1nc(-c2ccc(C)cc2)cs1	0	3	3	-4	6	64*
O=C(Nc1ccccc1N1CCCCC1)c1ncoc1-c1cccs1	.	.	.	.	.	66*
COc1ccc2nc(NC(=O)C3CCN(S(=O)(=O)c4cccc5nsnc45)CC3)sc2c1	-8	-2	29	47*	14	-38
CCN(CC)CCNC(=O)c1ccc2c(c1NCCO)C(=O)c1ccccc1C2=O	.	.	9	27	56*	-59
c1ccc([C@H](c2cccc3c2ccc2ccccc23)[C@H](c2ccccc2)c2cccc3c2ccc2ccccc23)cc1	.	.	.	.	41*	8
c1ccc(-c2cc(-c3nnc(-c4ccncc4)o3)c3ccccc3n2)cc1	.	.	.	.	8	80*
CC1(C)C([N+](=O)[O-])C(c2ccc(O)cc2)NC(c2ccc(O)cc2)C1[N+](=O)[O-] (centres undefined)	4	1	35*	40*	11	-15
COc1cc(C(=O)Nc2ccc3c(c2)C(=O)c2ccccc2C3=O)cc(OC)c1OC	3	4	-2	-23	3	2
C[C@@H](Cn1nnc2ccccc21)NC(=O)C1CC1	.	.	.	.	.	-18
O=C(O)c1ccc(-n2nc(C(F)(F)F)c3c2-c2ccoc2CC3)cc1	2	4	18	1	8	-14
CC1CCc2c(sc(NC(=S)NC(=O)c3c(Cl)cnn3C)c2C#N)C1 (centres undefined)	.	.	.	.	25	-19
SMILES	NPY Y1 blocker	NPY Y2 blocker	NPY-Y2 PAM-ag	NPY1 pot ag	EP2 antag	EP2 mod
O=[N+]([O-])c1ccc(C2CC(c3ccccc3)=Nc3ccccc3S2)cc1 (centres undefined)	.	.	0	-12	17	28
COc1cccc(CN(C)C(=O)c2cc(COc3ccc4ncccc4c3)on2)c1	21*	.	19	-59	8	-45
Cc1nc(N2CCCCC2)sc1C(=O)c1ccc(Cl)c([N+](=O)[O-])c1	-11	.	47*	48*	7	-12
S=C(Nc1ccc(Cl)cc1)NC1CC2CCCC(C1)N2C1CC1 (centres undefined)	-4	0	12	29	48*!	-96
O=C(NC1(c2ccccc2F)CCCC1)c1cccc2nccnc12	.	.	.	.	.	14
COc1ccc2c(c1)OC[C@@H](Cc1ccc(OC)c(OC)c1)[C@@H]2O	.	.	.	.	10	13
O=[N+]([O-])c1ccc(Sc2cccc[n+]2[O-])c2nonc12	.	.	10	21	116*	-48
COc1ccc(-c2nnc(SCC(=O)NC3CCCCC3C)o2)cc1 (centres undefined)	.	.	.	.	11	-9
CCOc1ccc(-n2c(C)nc3c(cnn3-c3ccc(Cl)cc3)c2=O)cc1	1	3	-9	-2	20	30
c1ccc2sc(SCSc3nc4ccccc4s3)nc2c1	.	.	-25	-15	6	-11
Nc1nc(-c2ccccc2)c(-c2ccccc2)c(-c2nc(N)nc(-c3ccccc3)c2-c2ccccc2)n1	.	.	.	.	48*	13
Cc1ccc(-c2cc(N)c(=O)n(CC(=O)NC3CCCC3)n2)o1	.	.	.	.	4	-54
COc1ccc(C2(C(=O)N3CCC(n4nnc5ccccc5c4=O)CC3)CCCCC2)cc1	.	.	.	.	11	17
Cc1ccsc1CN1CCc2nc(N3CCCC(C)C3)[nH]c(=O)c2C1 (centres undefined)	.	.	.	.	5	-28
Cc1ccccc1Nc1c(-c2ccc(N3CCOCC3)cc2)nc2ncccn12	-4	.	43*	56*	10	-64
Cc1ccc(N=Nc2c(O)c3ccccc3[nH]c2=O)c(S(=O)(=O)N(C)C)c1	.	.	5	-6	48*!	-17
Cc1ccccc1NC(=O)c1ccccc1NC(=O)Cc1cccc2ccccc12	3	0	2	24	6	30
CCOC(=O)c1c(NC(=O)C2C3C=CC(C3)C2C(=O)O)sc2c1CCC(C)C2 (centres undefined)	6	8	11	1	18	24
CCC(C)NS(=O)(=O)c1ccc(S(=O)(=O)N(CCc2ccc(OC)c(OC)c2)Cc2cccs2)cc1 (centres undefined)	35*	31*	-25	-90	7	6
N#Cc1c(N)sc(=S)c2c1CCCC2	0	2	8	-12	64*	14
CCCOc1cc(N(CC)CC)ccc1/C=C(/C#N)c1nc2ccc(C)cc2[nH]1	2	2	27	25	6	19
COc1cccc(N2CCN(CC(O)c3cn(C)c4ccccc34)CC2)c1 (centres undefined)	.	.	.	.	8	-48
CC1(C)N=C(N)N=C(N)N1c1cccc(CSc2ccccc2)c1	.	.	.	.	52*	20
CCN(CC)C(=O)C1CCN(S(=O)(=O)c2ccc(OC)cc2)CC1	.	.	.	.	5	-5
